For data set [1], the target named is Matrix metalloproteinase-9 (Homo sapiens, UniProt P14780). Nature of the data set: Inhibition of MMP9 using (7-methoxycoumarin-4-yl)acetyl-Pro-Leu-Gly-Leu-(3-(2,4-dinitrophenyl)-L-2,3-diaminopropionyl)Ala-Arg-NH2 as substrate incubated for 30 mins prior to substrate addition measured for 10 mins by fluorometry. The procedure, abridged:
(§1)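 Activated MMP-8 or MMP-9 (2 nM) was preincubated with inhibitor (10 pM–1 mM) in 50 mM Tris-HCl pH 7.5 with 0.2 M NaCl, 5 mM CaCl2, 20 μM ZnSO4 and 0.05% Brij 35 at 37 °C for 30 min. Fluorogenic substrate (10 μL of 50 μM into 90 μL) was then added. Rates from the first 10 min were plotted against inhibitor concentration, and values are the mean of three experiments.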

The target of the next data set is Neutrophil collagenase (Homo sapiens, UniProt P22894). Briefly: Inhibition of MMP8 using (7-methoxycoumarin-4-yl)acetyl-Pro-Leu-Gly-Leu-(3-(2,4-dinitrophenyl)-L-2,3-diaminopropionyl)Ala-Arg-NH2 as substrate incubated for 30 mins prior to substrate addition measured for 10 mins by fluorometry. The procedure, abridged:
as §1

In a further data set the target is Collagenase 3 (Homo sapiens, UniProt P45452). Nature of the data set: Inhibition of MMP13 using (7-methoxycoumarin-4-yl)acetyl-Pro-Leu-Gly-Leu-(3-(2,4-dinitrophenyl)-L-2,3-diaminopropionyl)Ala-Arg-NH2 as substrate incubated for 30 mins prior to substrate addition measured for 10 mins by fluorometry.
Data set [2] deals with 72 kDa type IV collagenase (Homo sapiens, UniProt P08253). Briefly: Inhibition of MMP2 using (7-methoxycoumarin-4-yl)acetyl-Pro-Leu-Gly-Leu-(3-(2,4-dinitrophenyl)-L-2,3-diaminopropionyl)Ala-Arg-NH2 as substrate incubated for 30 mins prior to substrate addition measured for 10 mins by fluorometry.
The test system of data set [3] is Kidney. Nature of the data set: Tmax in C57/Bl6 mouse kidney at 250 kBq/g bodyweight, iv administered as bolus dose by PET scanning. Type of data set: ADME, organism-based. To be noted: in vivo. The essentials:
(§2)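 Adult C57/Bl6 mice given the 18F tracer by intravenous injection. List-mode PET data acquired for 120 min on a high-resolution small-animal scanner and reconstructed into dynamic frames iteratively. Organ volumes of interest were drawn on co-registered CT. Uptake is counts per mL in the VOI divided by total counts in the mouse ×100 (% ID/mL).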

The test system of data set [4] is Liver. Nature of the data set: Tmax in C57/Bl6 mouse liver at 250 kBq/g bodyweight, iv administered as bolus dose by PET scanning. It is filed as ADME, organism-based. To be noted: in vivo. The procedure, abridged:
as §2

In data set [5] the test system is Liver. Nature of the data set: Half life in C57/Bl6 mouse liver at 250 kBq/g bodyweight, iv administered as bolus dose by PET scanning. To be noted: in vivo. Type of data set: ADME, organism-based. The procedure, abridged:
as §2

The subject of data set [6] is Kidney. Briefly: Half life in C57/Bl6 mouse kidney at 250 kBq/g bodyweight, iv administered as bolus dose by PET scanning. It is filed as ADME, organism-based. To be noted: in vivo. The procedure, abridged: as §2

Usually IC50 stands for the concentration that inhibits the measured activity by half. Read a low IC50 as greater potency in that assay. As a reminder, the Tmax is the time from dosing to the highest level.

SMILES strings stand for the structures.

Chain of 72 kDa type IV collagenase (P08253 whole entry): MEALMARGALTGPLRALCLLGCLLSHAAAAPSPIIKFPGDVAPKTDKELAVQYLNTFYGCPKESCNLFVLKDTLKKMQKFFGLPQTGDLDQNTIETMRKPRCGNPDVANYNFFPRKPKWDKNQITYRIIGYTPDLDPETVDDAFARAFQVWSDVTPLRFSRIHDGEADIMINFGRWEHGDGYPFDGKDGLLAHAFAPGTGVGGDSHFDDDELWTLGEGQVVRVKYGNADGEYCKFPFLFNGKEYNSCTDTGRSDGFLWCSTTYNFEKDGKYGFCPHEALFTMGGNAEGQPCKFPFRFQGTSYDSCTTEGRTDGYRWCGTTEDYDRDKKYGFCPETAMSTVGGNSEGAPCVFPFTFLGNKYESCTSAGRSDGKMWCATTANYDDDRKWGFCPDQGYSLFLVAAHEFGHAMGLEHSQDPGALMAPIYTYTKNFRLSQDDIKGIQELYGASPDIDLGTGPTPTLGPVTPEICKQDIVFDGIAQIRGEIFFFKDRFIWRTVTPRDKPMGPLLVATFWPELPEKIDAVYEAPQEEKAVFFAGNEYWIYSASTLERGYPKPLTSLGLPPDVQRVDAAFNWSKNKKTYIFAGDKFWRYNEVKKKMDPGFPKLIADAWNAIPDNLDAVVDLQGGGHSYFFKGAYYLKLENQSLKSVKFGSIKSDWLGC
Chain of Neutrophil collagenase (P22894 whole entry): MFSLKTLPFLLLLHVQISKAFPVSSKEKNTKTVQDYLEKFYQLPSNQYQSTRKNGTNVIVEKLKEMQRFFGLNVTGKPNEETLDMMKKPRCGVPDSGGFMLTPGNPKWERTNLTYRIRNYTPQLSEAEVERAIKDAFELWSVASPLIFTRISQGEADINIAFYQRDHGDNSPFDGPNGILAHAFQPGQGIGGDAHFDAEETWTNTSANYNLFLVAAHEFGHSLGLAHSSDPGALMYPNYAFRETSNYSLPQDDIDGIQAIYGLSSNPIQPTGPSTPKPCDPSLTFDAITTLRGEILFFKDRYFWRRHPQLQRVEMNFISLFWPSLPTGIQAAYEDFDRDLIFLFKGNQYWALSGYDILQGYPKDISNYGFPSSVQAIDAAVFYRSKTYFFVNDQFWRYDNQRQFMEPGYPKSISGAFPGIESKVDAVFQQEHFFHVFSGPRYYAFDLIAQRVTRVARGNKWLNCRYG
Chain of Matrix metalloproteinase-9 (P14780 whole entry): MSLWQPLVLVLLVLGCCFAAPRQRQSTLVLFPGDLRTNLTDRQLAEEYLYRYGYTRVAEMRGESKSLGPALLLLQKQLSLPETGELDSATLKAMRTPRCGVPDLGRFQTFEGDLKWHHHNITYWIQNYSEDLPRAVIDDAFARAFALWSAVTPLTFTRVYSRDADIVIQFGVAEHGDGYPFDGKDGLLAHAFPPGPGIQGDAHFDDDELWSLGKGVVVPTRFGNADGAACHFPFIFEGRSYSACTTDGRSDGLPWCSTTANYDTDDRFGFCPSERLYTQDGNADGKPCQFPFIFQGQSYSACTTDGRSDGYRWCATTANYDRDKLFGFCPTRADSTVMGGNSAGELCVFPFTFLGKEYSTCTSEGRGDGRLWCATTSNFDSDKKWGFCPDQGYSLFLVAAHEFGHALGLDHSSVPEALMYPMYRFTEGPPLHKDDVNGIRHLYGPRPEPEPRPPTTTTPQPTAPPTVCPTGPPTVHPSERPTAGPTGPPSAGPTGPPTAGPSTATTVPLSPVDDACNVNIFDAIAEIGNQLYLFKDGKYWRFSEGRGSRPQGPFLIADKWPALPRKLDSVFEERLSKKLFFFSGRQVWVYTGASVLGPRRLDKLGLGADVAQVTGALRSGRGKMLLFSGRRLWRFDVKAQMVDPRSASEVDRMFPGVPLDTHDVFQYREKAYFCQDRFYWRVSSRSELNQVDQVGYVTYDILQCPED

Take `COc1ccc(S(=O)(=O)N(Cc2cn(CCF)nn2)[C@@H](C(=O)NO)C(C)C)cc1`: the IC50 was 0.03 nM in data set [1], 0.02 nM at Neutrophil collagenase, 0.006 nM against Collagenase 3 and 0.13 nM in data set [2].
On the same counts, the results for `C#CCOCCOCCOCCOCCOc1ccc(CN([C@@H](C(=O)NO)C(C)C)S(=O)(=O)c2ccc(OC)cc2)cc1` are 0.37 nM, 0.11 nM, 0.09 nM and 0.35 nM.
On the same counts, the results for `COc1ccc(S(=O)(=O)N(Cc2cn([C@@H]3O[C@H](CO)[C@@H](O)[C@H](O)[C@H]3F)nn2)[C@@H](C(=O)NO)C(C)C)cc1` are 0.6 nM, 0.5 nM, 0.5 nM and 0.2 nM.
On the same counts, the results for `COc1ccc(S(=O)(=O)N(Cc2ccc(OCCOCCOCCOCCOCc3cn(CCOCCOCCOCCF)nn3)cc2)[C@@H](C(=O)NO)C(C)C)cc1` are 5 nM, 5 nM, 4 nM and 4 nM.
As to `COc1ccc(S(=O)(=O)N(Cc2cn(CCOS(=O)(=O)c3ccc(C)cc3)nn2)[C@@H](C(=O)NO)C(C)C)cc1`, the IC50 in data set [1] amounted to 7 nM; on Neutrophil collagenase it was 8 nM; against Collagenase 3, 5 nM; in data set [2], 107 nM.
On the same counts, the results for `COc1ccc(S(=O)(=O)N(Cc2ccc(OCCOCCOCCOCCOCc3cn([C@@H]4O[C@H](CO)[C@@H](O)[C@H](O)[C@H]4F)nn3)cc2)[C@@H](C(=O)NO)C(C)C)cc1` are 43 nM, 58 nM, 18 nM and 30 nM.
The matching figures for `COc1ccc(S(=O)(=O)N(Cc2cn(CCOCCOCCOCCn3cc(CN([C@@H](C(=O)NO)C(C)C)S(=O)(=O)c4ccc(OC)cc4)nn3)nn2)[C@@H](C(=O)NO)C(C)C)cc1`: over 100000 nM, over 100000 nM, over 100000 nM and over 100000 nM.
Regarding `COc1ccc(S(=O)(=O)N(Cc2cn(CCOCCOCCOCCF)nn2)[C@@H](C(=O)NO)C(C)C)cc1`, the IC50 in data set [1] turned out to be 0.05 nM; on Neutrophil collagenase, 0.04 nM; against Collagenase 3, 0.04 nM; in data set [2], 0.1 nM.
With `COc1ccc(S(=O)(=O)N(Cc2cn(CCOCCOCCOCCOc3cccnc3F)nn2)[C@@H](C(=O)NO)C(C)C)cc1`, the IC50 in data set [1] came out at 4 nM; on Neutrophil collagenase, 5 nM; against Collagenase 3 it was 1 nM; in data set [2], 3 nM.
On the same counts, the results for `COc1ccc(S(=O)(=O)N(Cc2ccc(OCCOCCOCCOCCOCc3cn(CCF)nn3)cc2)[C@@H](C(=O)NO)C(C)C)cc1` are 0.6 nM, 0.2 nM, 6 nM and 2 nM.
On the same counts, the results for `C#CCN([C@@H](C(=O)NO)C(C)C)S(=O)(=O)c1ccc(OC)cc1` are 2 nM, 14 nM, 10 nM and 5 nM.
Consider `CC(C)[C@H](C(=O)NO)N(Cc1ccccc1)S(=O)(=O)c1ccc(OCC[18F])cc1`, for which the Tmax is on record as 1.5 min with Kidney [3] and 2.5 min in the data set on Liver [4]. The t1/2 was 7 min with Liver [5] and 3 min in the data set with Kidney [6].
For the compound `COc1ccc(S(=O)(=O)N(Cc2cn(CCOCCOCCOCCOS(=O)(=O)c3ccc(C)cc3)nn2)[C@@H](C(=O)NO)C(C)C)cc1`, the IC50 was found to be 0.06 nM in data set [1], 0.03 nM on Neutrophil collagenase, 0.02 nM at Collagenase 3 and 0.07 nM in data set [2].
On the same counts, the results for `COc1ccc(S(=O)(=O)N(Cc2cn(CCOCCOCCOCCN=[N+]=[N-])nn2)[C@@H](C(=O)NO)C(C)C)cc1` are 0.9 nM, 9 nM, 6 nM and 1.2 nM.
The matching figures for `COc1ccc(S(=O)(=O)N(Cc2ccc(OCCOCCOCCOCCn3cc(COCCOCCOCCOCCOCCF)nn3)cc2)[C@@H](C(=O)NO)C(C)C)cc1`: 3 nM, 3 nM, 1 nM and 4 nM.

The values are drawn from ChEMBL document CHEMBL2062426 (J Med Chem, 2012).
